In ChEMBL document CHEMBL4765418, “Discovery of novel quinazolinone derivatives as potential anti-HBV and anti-HCC agents” (Eur J Med Chem, 2020):
The source made the active and inactive calls. The rule behind the calls is not given here.

Key:
[1] = Cytotoxicity against human HepG2 2.2.15 cells assessed as reduction in cell viability measured after 72 hrs by MTT assay; format: cell-based
Summary of the method: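 HepG2 2.2.15 cells (HBV-producing; grown in DMEM with 10% FBS, penicillin/streptomycin and 0.38 mg/mL G418) seeded in 96-well plates and grown 24 h, then treated 72 h with compounds. Viability read by MTT absorbance at 490 nm relative to untreated cells. CC50 is the dose causing 50% cell death.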

[2] = test system: Hepatitis B virus; test: Antiviral activity against HBV infected in human HepG2.2.15 cells assessed as inhibition of DNA replication at 0.8 uM supplemented with fresh medium containing compound every 2 days for 6 days by RT-PCR analysis relative to control; format: functional; details: HepG2 2.2.15, 144 h, time 6 day
Summary of the method: (§1)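 HepG2 2.2.15 cells (2×10^5/well, 24-well) left 24 h to recover from trypsinization, then given fresh medium with compound (single-point screen at 0.8 μM), renewed every 2 days for 6 days. Intracellular HBV DNA extracted and quantified by real-time PCR. IC50 is the dose giving 50% inhibition of DNA replication, taken from dose–response.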

[3] = test system: Hepatitis B virus; test: Antiviral activity against HBV infected in human HepG2.2.15 cells assessed as inhibition of DNA replication supplemented with fresh medium containing compound every 2 days for 6 days by RT-PCR analysis; format: functional, organism-based; details: HepG2 2.2.15; summary of the method: as §1
[4] = Selectivity index, ratio of CC50 for human HepG2 2.2.15 cells to IC50 for antiviral activity against HBV infected in human HepG2.2.15 cells assessed as inhibition of DNA replication; format: toxicity, cell-based; details: read-out: Ratio CC50/IC50
[5] = test system: Hepatitis B virus; test: Antiviral activity against HBV infected in human HepG2.2.15 cells assessed as inhibition of HBsAg production supplemented with fresh medium containing compound every 3 days for 6 days by EIA relative to control; format: functional, HepG2 2.2.15; details: time 6 day
[6] = test system: Hepatitis B virus; test: Antiviral activity against lamivudine and entecavir-resistant HBV harboring rtL180 M/rtM204V/rtT184L mutant infected in human HepG2.2.15 cells assessed as inhibition of DNA replication at 0.8 uM supplemented with fresh medium containing compound every 2 days for 6 days by RT-PCR analysis relative to control; format: functional; details: HepG2 2.2.15, 144 h, time 6 day
[7] = test system: HepG2; test: Antiproliferative activity against human HepG2 cells assessed as inhibition of cell proliferation after 72 hrs by MTT assay; format: functional, cell-based; details: HepG2, 72 h
Summary of the method: (§2)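 Cells seeded in 96-well plates and grown 24 h to reach exponential growth, then exposed to test compounds in culture medium for 72 h. Viability read by MTT absorbance at 490 nm relative to untreated cells. IC50 is the concentration giving 50% inhibition of proliferation.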

[8] = test system: Huh-7; test: Antiproliferative activity against human Huh-7 cells assessed as inhibition of cell proliferation after 72 hrs by MTT assay; format: functional, cell-based; details: Huh-7, 72 h; summary of the method: as §2
[9] = test system: SK-HEP1; test: Antiproliferative activity against human SK-HEP1 cells assessed as inhibition of cell proliferation after 72 hrs by MTT assay; format: functional, cell-based; details: SK-HEP1, 72 h; summary of the method: as §2
[10] = test system: HepG2; test: Induction of apoptosis in human HepG2 cells assessed as nuclear fragmentation at 5 to 20 uM after 48 hrs by Hoechst 33342 staining based fluorescence microscopic analysis; format: functional, cell-based; details: dose 5-20 µM
Summary of the method: (§3)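 HepG2 cells (5×10^4/well, six-well) exposed to 5, 10 or 20 μM for 48 h, washed with PBS, fixed in 4% paraformaldehyde 30 min, stained with Hoechst 33342 (20 μg/mL) 15 min at room temperature in the dark. Nuclear fragmentation and chromatin condensation scored by fluorescence microscopy.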

[11] = test system: HepG2; test: Induction of apoptosis in human HepG2 cells assessed as chromatin condensation at 5 to 20 uM after 48 hrs by Hoechst 33342 staining based fluorescence microscopic analysis; format: functional, cell-based; details: dose 5-20 µM; summary of the method: as §3
[12] = test system: HepG2; test: Induction of apoptosis in human HepG2 cells assessed as viable cells at 10 uM after 48 hrs by Annexin-V FITC/propidium iodide staining based fluorescence microscopic analysis (reference value: 97.07%); format: functional; details: read-out: Activity
[13] = test system: HepG2; test: Induction of apoptosis in human HepG2 cells assessed as early apoptotic cells at 10 uM after 48 hrs by Annexin-V FITC/propidium iodide staining based fluorescence microscopic analysis (reference value: 1.68%); format: functional
[14] = test system: HepG2; test: Induction of apoptosis in human HepG2 cells assessed as late apoptotic cells at 10 uM after 48 hrs by Annexin-V FITC/propidium iodide staining based fluorescence microscopic analysis (reference value: 1.11%); format: functional
[15] = test system: HepG2; test: Induction of apoptosis in human HepG2 cells assessed as necrotic cells at 10 uM after 48 hrs by Annexin-V FITC/propidium iodide staining based fluorescence microscopic analysis (reference value: 0.14%); format: functional
[16] = test system: HepG2; test: Induction of apoptosis in human HepG2 cells assessed as viable cells at 20 uM after 48 hrs by Annexin-V FITC/propidium iodide staining based fluorescence microscopic analysis (reference value: 97.07%); format: functional; details: read-out: Activity
[17] = test system: HepG2; test: Induction of apoptosis in human HepG2 cells assessed as early apoptotic cells at 20 uM after 48 hrs by Annexin-V FITC/propidium iodide staining based fluorescence microscopic analysis (reference value: 1.68%); format: functional
[18] = test system: HepG2; test: Induction of apoptosis in human HepG2 cells assessed as late apoptotic cells at 20 uM after 48 hrs by Annexin-V FITC/propidium iodide staining based fluorescence microscopic analysis (reference value: 1.11%); format: functional
[19] = test system: HepG2; test: Induction of apoptosis in human HepG2 cells assessed as necrotic cells at 20 uM after 48 hrs by Annexin-V FITC/propidium iodide staining based fluorescence microscopic analysis (reference value: 0.14%); format: functional
[20] = test system: HepG2; test: Induction of apoptosis in human HepG2 cells assessed as up regulation of Bad expression measured after 48 hrs by Western blot analysis; format: functional, cell-based
Summary of the method: (§4)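 HepG2 cells treated 5, 10 or 20 μM for 48 h, lysed; 40 μg protein/lane resolved by SDS-PAGE, transferred to PVDF, blocked in 5% nonfat milk, probed overnight at 4 °C with mouse anti-Bad, Bax, Bcl-2 or Bcl-xl, then secondary antibody 2 h. ECL detection; band densities expressed relative to GAPDH.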

[21] = test system: HepG2; test: Induction of apoptosis in human HepG2 cells assessed as up regulation of Bax expression measured after 48 hrs by Western blot analysis; format: functional, cell-based; summary of the method: as §4
[22] = test system: HepG2; test: Induction of apoptosis in human HepG2 cells assessed as down regulation of Bcl-2 expression measured after 48 hrs by Western blot analysis; format: functional, cell-based; summary of the method: as §4
[23] = test system: HepG2; test: Induction of apoptosis in human HepG2 cells assessed as down regulation of Bcl-xl expression measured after 48 hrs by Western blot analysis; format: functional, cell-based; summary of the method: as §4
[24] = test system: HepG2; test: Induction of apoptosis in human HepG2 cells assessed as viable cells at 5 uM after 48 hrs by Annexin-V FITC/propidium iodide staining based flow cytometric analysis (reference value: 97.07%); details: HepG2, 48 h
[25] = test system: HepG2; test: Induction of apoptosis in human HepG2 cells assessed as necrotic cells at 5 uM after 48 hrs by Annexin-V FITC/propidium iodide staining based flow cytometric analysis (reference value: 0.14%)
[26] = test system: HepG2; test: Induction of apoptosis in human HepG2 cells assessed as late apoptotic cells at 5 uM after 48 hrs by Annexin-V FITC/propidium iodide staining based flow cytometric analysis (reference value: 1.11%)
[27] = test system: HepG2; test: Induction of apoptosis in human HepG2 cells assessed as early apoptotic cells at 5 uM after 48 hrs by Annexin-V FITC/propidium iodide staining based flow cytometric analysis (reference value: 1.68%)

Q: What does the source list for `CN(C)CCCOc1ccc2nc(SCc3ccccc3)n(Cc3ccco3)c(=O)c2c1`?
A: CC50 at 72 h [1]: > 10 µM; inhibition at 0.8 µM [2]: 67.3%; IC50 [3]: 0.58 µM; selectivity ratio [4]: > 17.2; inhibition (INH) [5]: 4.55%; inhibition at 0.8 µM [6]: 64%; IC50 [7]: 5.44 µM; IC50 [8]: 6.42 µM; IC50 [9]: 6.75 µM; Activity [10]: Active; Activity [11]: Active; viability at 10 µM [12]: 57.5%; Activity [13]: 23.83%; Activity [14]: 14.15%; Activity [15]: 4.5%; viability at 20 µM [16]: 22.9%; Activity [17]: 40.31%; Activity [18]: 31.67%; Activity [19]: 5.12%; Activity [20]: Dose-dependent effect; Activity [21]: Dose-dependent effect; Activity [22]: Dose-dependent effect; Activity [23]: Dose-dependent effect; viability at 5 µM [24]: 81.5%; Activity [25]: 0.49%; Activity [26]: 4.88%; Activity [27]: 13.07%
